Test results as given in ChEMBL document CHEMBL1151166, “Structures of new sesquiterpenes and hepatoprotective constituents from the Egyptian herbal medicine Cyperus longus” (J Nat Prod, 2004).

Assays:
Hepatocyte [1] = assay: Hepatoprotective activity in ddY mouse hepatocytes assessed as inhibition of D-galactosamine-induced cytotoxicity at 100 uM after 44 hrs by MTT assay relative to control; type: functional
In short: (§1)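 Cells then exposed to D-GalN (2 mM) plus test sample for 44 h. MTT was added for 4 h. Formazan was dissolved in acidic 2-propanol and read at 562 nm (reference 660 nm). Inhibition (%) = (sample − control)/(normal − control) × 100. Values are means ± SEM.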

Hepatocyte [2] = assay: Hepatoprotective activity in ddY mouse hepatocytes assessed as inhibition of D-galactosamine-induced cytotoxicity at 30 uM after 44 hrs by MTT assay relative to control; type: functional; in short: as §1
Hepatocyte [3] = assay: Hepatoprotective activity in ddY mouse hepatocytes assessed as inhibition of D-galactosamine-induced cytotoxicity at 10 uM after 44 hrs by MTT assay relative to control; type: functional; in short: as §1
Hepatocyte [4] = assay: Hepatoprotective activity in ddY mouse hepatocytes assessed as inhibition of D-galactosamine-induced cytotoxicity after 44 hrs by MTT assay relative to control; type: functional, cell-based; in short: as §1
Hepatocyte [5] = assay: Hepatoprotective activity in ddY mouse hepatocytes assessed as inhibition of D-galactosamine-induced cytotoxicity at 3 uM after 44 hrs by MTT assay relative to control; type: functional; in short: as §1

## CC(C)(O)[C@@H]1CC=C(CO)CC1
Hepatocyte [1]
  inhibition at 100 µM: 53.3%
Hepatocyte [2]
  inhibition at 30 µM: 16.7%
Hepatocyte [3]
  inhibition at 10 µM: 1.7%
Hepatocyte [4]
  IC50: 90 µM
Hepatocyte [5]
  inhibition at 3 µM: -1.5%

## C/C1=C\CC(C)(C)[C@@H](O)[C@H]2C[C@@]2(C)[C@@H](O)CC1
Hepatocyte [1]
  inhibition at 100 µM: 54.8%
Hepatocyte [2]
  inhibition at 30 µM: 37.3%
Hepatocyte [3]
  inhibition at 10 µM: 16.6%
Hepatocyte [4]
  IC50: 70 µM
Hepatocyte [5]
  inhibition at 3 µM: 5.9%

## CC1=C[C@H]2[C@H](C(C)C)CC[C@](C)(O)[C@H]2C[C@H]1O
Hepatocyte [1]
  inhibition at 100 µM: 15.2%
Hepatocyte [2]
  inhibition at 30 µM: 9.3%
Hepatocyte [3]
  inhibition at 10 µM: 3.7%
Hepatocyte [5]
  inhibition at 3 µM: -2.3%

## CC1(C)C[C@@H]2O[C@@]2(C)CC[C@H]2O[C@]2(C)C[C@@H]2O[C@H]21
Hepatocyte [1]
  inhibition at 100 µM: 51.1%
Hepatocyte [2]
  inhibition at 30 µM: 25.7%
Hepatocyte [3]
  inhibition at 10 µM: 9.7%
Hepatocyte [4]
  IC50: 95 µM
Hepatocyte [5]
  inhibition at 3 µM: 6.9%

## CC1(C)CC2[C@H]1CC[C@@]1(C)O[C@]2(CO)CC[C@H]1O (stereo partly specified)
Hepatocyte [1]
  inhibition at 100 µM: 45.9%
Hepatocyte [2]
  inhibition at 30 µM: 19.9%
Hepatocyte [3]
  inhibition at 10 µM: 10.4%
Hepatocyte [5]
  inhibition at 3 µM: 5.7%

## C=C(C)[C@@H]1CC[C@@H](C)[C@@]2(O)CC(=O)C(C)=C2C1
Hepatocyte [1]
  inhibition at 100 µM: 58%
Hepatocyte [2]
  inhibition at 30 µM: 13.5%
Hepatocyte [3]
  inhibition at 10 µM: -1.1%
Hepatocyte [4]
  IC50: 83 µM
Hepatocyte [5]
  inhibition at 3 µM: -4.5%

## CC1(C)C[C@@H]2[C@@H]1CC[C@@]1(C)C[C@]2(O)CC[C@@H]1O
Hepatocyte [1]
  inhibition at 100 µM: 51.7%
Hepatocyte [2]
  inhibition at 30 µM: 26.7%
Hepatocyte [3]
  inhibition at 10 µM: 16.8%
Hepatocyte [4]
  IC50: 100 µM
Hepatocyte [5]
  inhibition at 3 µM: 6.3%

## C=C1C/C=C/C(C)(C)C[C@@H](O)/C(C)=C\C[C@@H]1O
Hepatocyte [1]
  inhibition at 100 µM: 80.8%
Hepatocyte [2]
  inhibition at 30 µM: 47.5%
Hepatocyte [3]
  inhibition at 10 µM: 25.6%
Hepatocyte [4]
  IC50: 27 µM
Hepatocyte [5]
  inhibition at 3 µM: 11.6%

## CC1(C)CC2[C@H]1CC[C@@]1(C)OC[C@]2(O)CC[C@@H]1O (stereo partly specified)
Hepatocyte [1]
  inhibition at 100 µM: 36.4%
Hepatocyte [2]
  inhibition at 30 µM: 24.8%
Hepatocyte [3]
  inhibition at 10 µM: 14.3%
Hepatocyte [5]
  inhibition at 3 µM: 12.5%

## CC1(C)C[C@H](O)[C@]23CC[C@@H](O)[C@@](C)(CC[C@@H]12)C3 [CLOVANEDIOL]
Hepatocyte [1]
  inhibition at 100 µM: 40.2%
Hepatocyte [2]
  inhibition at 30 µM: 32.3%
Hepatocyte [3]
  inhibition at 10 µM: 13.6%
Hepatocyte [5]
  inhibition at 3 µM: 3.6%

## C=C(C)[C@@H]1CC[C@](C)(O)C2=C(C1)[C@](C)(O)CC2=O [CYPERUSOL A1]
Hepatocyte [1]
  inhibition at 100 µM: 16.5%
Hepatocyte [2]
  inhibition at 30 µM: 9.5%
Hepatocyte [3]
  inhibition at 10 µM: 5.6%
Hepatocyte [5]
  inhibition at 3 µM: 2.2%

## C=C(C)C(CC[C@H](C)O)CC1=C(C)CCC1=O (stereo partly specified) [CYPERUSOL B1]
Hepatocyte [1]
  inhibition at 100 µM: 34.7%
Hepatocyte [2]
  inhibition at 30 µM: 22.7%
Hepatocyte [3]
  inhibition at 10 µM: 20.4%
Hepatocyte [5]
  inhibition at 3 µM: 3%

## C=C(C)C(CC[C@@H](C)O)CC1=C(C)CCC1=O (stereo partly specified) [CYPERUSOL B2]
Hepatocyte [1]
  inhibition at 100 µM: 19.9%
Hepatocyte [2]
  inhibition at 30 µM: -1.4%
Hepatocyte [3]
  inhibition at 10 µM: 6.5%
Hepatocyte [5]
  inhibition at 3 µM: 4.4%

## C=C(C)[C@@H]1CC[C@@]2(C)[C@H](O)CC[C@@](C)(O)[C@@H]2C1 [CYPERUSOL C]
Hepatocyte [1]
  inhibition at 100 µM: 29.9%
Hepatocyte [2]
  inhibition at 30 µM: 28.4%
Hepatocyte [3]
  inhibition at 10 µM: 8.1%
Hepatocyte [5]
  inhibition at 3 µM: 6.3%

## C=C(C)[C@@H]1CC[C@@H](C)[C@]2(O)CC[C@](C)(O)C(=O)[C@@H]12 [CYPERUSOL D]
Hepatocyte [1]
  inhibition at 100 µM: 46.1%
Hepatocyte [2]
  inhibition at 30 µM: 31.9%
Hepatocyte [3]
  inhibition at 10 µM: 2.6%
Hepatocyte [5]
  inhibition at 3 µM: -3.6%

## C=C(C)[C@@H]1CC[C@](C)(O)[C@H]2CC[C@](C)(O)[C@H]2C1 [GUAIDIOL]
Hepatocyte [1]
  inhibition at 100 µM: 35.4%
Hepatocyte [2]
  inhibition at 30 µM: 20.3%
Hepatocyte [3]
  inhibition at 10 µM: 10.4%
Hepatocyte [5]
  inhibition at 3 µM: 2.6%

## C=C(C)[C@@H]1CC[C@]2(C)C(=C(C)C(=O)C[C@H]2O)C1 [LIGUCYPERONOL]
Hepatocyte [1]
  inhibition at 100 µM: 46.7%
Hepatocyte [2]
  inhibition at 30 µM: 12.6%
Hepatocyte [3]
  inhibition at 10 µM: 13.9%
Hepatocyte [5]
  inhibition at 3 µM: 5.5%

## C=C(C)C(CCC(C)=O)CC1=C(C)CCC1=O (stereo unspecified) [MANDASSIDIONE]
Hepatocyte [1]
  inhibition at 100 µM: 21.6%
Hepatocyte [2]
  inhibition at 30 µM: 14.7%
Hepatocyte [3]
  inhibition at 10 µM: 7.7%
Hepatocyte [5]
  inhibition at 3 µM: -0.1%

## COc1cc(C2Oc3cc([C@H]4Oc5cc(O)cc(O)c5C(=O)[C@@H]4O)ccc3OC2CO)ccc1O (stereo partly specified) [SILIBININ]
Hepatocyte [1]
  inhibition at 100 µM: 77%
Hepatocyte [2]
  inhibition at 30 µM: 45.2%
Hepatocyte [3]
  inhibition at 10 µM: 7.7%
Hepatocyte [4]
  IC50: 41 µM
Hepatocyte [5]
  inhibition at 3 µM: 4.8%

## CC1=CCC(C(C)(C)O)CC1O (stereo unspecified) [SOBREROL]
Hepatocyte [1]
  inhibition at 100 µM: 23.7%
Hepatocyte [2]
  inhibition at 30 µM: 15.9%
Hepatocyte [3]
  inhibition at 10 µM: 8.9%
Hepatocyte [5]
  inhibition at 3 µM: 5.5%

## CC1(C)C[C@H]2[C@H]1[C@H]1C[C@@]1(C)[C@H](O)CC[C@]2(C)O [TRICYCLOHUMULADIOL]
Hepatocyte [1]
  inhibition at 100 µM: 37.7%
Hepatocyte [2]
  inhibition at 30 µM: 22.1%
Hepatocyte [3]
  inhibition at 10 µM: 16.1%
Hepatocyte [5]
  inhibition at 3 µM: 10.9%
